Assay results as given in ChEMBL document CHEMBL1137333, “Synthesis, radiosynthesis, and biological evaluation of carbon-11 labeled 2beta-carbomethoxy-3beta-(3'-((Z)-2-haloethenyl)phenyl)nortropanes: candidate radioligands for in vivo imaging of the serotonin transporter with positron emission tomography” (J Med Chem, 2006).

Tests used:
Cynomolgus monkey [1] = assay: Ratio of uptake in medulla to cerebellum of anesthetized cynomolgus monkey after 85 mins; type: ADME, organism-based; details: in vivo
In short: (§1)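 Baseline microPET (Concorde P4) in anesthetized cynomolgus monkey after injection of the [11C]-labelled tracer. Regional time-activity curves were taken, and each region's uptake was divided by cerebellum uptake (low-SERT reference) at 65, 85 and 105 min postinjection.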

Cynomolgus monkey [2] = assay: Uptake in anesthetized cynomolgus monkey caudate after 27.5 mins; type: ADME, organism-based, Caudate nucleus; details: in vivo
In short: (§2)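 Baseline microPET (Concorde P4) regional brain time-activity curves in anesthetized cynomolgus monkey following injection of the [11C]-labelled tracer, with radioactivity followed over the scan.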

Cynomolgus monkey [3] = assay: Ratio of uptake in thalamus to cerebellum of anesthetized cynomolgus monkey after 85 mins; type: ADME, organism-based; details: in vivo; in short: as §1
Cynomolgus monkey [4] = assay: Uptake in anesthetized cynomolgus monkey midbrain after 55.0 mins; type: ADME, organism-based; details: in vivo
In short: (§3)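 Baseline microPET scan (P4 scanner) of anesthetized cynomolgus monkeys after injection of the carbon-11 labelled nortropane tracer. Two baseline studies were run per tracer. Radioactivity was followed over time in regional brain time-activity curves.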

Cynomolgus monkey [5] = assay: Uptake in anesthetized cynomolgus monkey putamen after 75.0 mins; type: ADME, organism-based; details: in vivo, 1.25 h
In short: (§4)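 Baseline microPET (Concorde P4) scan in anesthetized cynomolgus monkeys after injection of the carbon-11 labeled tracer, with no chase drug. Regional brain time-activity curves were followed over the scan. Tracer radiochemical purity and specific activity were determined by analytical HPLC at the time of injection.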

Cynomolgus monkey [6] = assay: Uptake in anesthetized cynomolgus monkey midbrain after 45.0 mins; type: ADME, organism-based; details: in vivo, 0.75 h; in short: as §3
Cynomolgus monkey [7] = assay: Uptake in anesthetized cynomolgus monkey frontal after 4.5 mins; type: ADME, organism-based, Frontal cortex; details: in vivo, 0.075 h; in short: as §3
Cynomolgus monkey [8] = assay: Ratio of uptake in midbrain to cerebellum of anesthetized cynomolgus monkey after 105 mins; type: ADME, organism-based; details: in vivo, 1.75 h; in short: as §1
Cynomolgus monkey [9] = assay: Uptake in anesthetized cynomolgus monkey putamen after 35.0 mins; type: ADME, organism-based; details: in vivo; in short: as §4
Cynomolgus monkey [10] = assay: Ratio of uptake in medulla to cerebellum of anesthetized cynomolgus monkey after 65 mins; type: ADME, organism-based; details: in vivo; in short: as §1
Cynomolgus monkey [11] = assay: Uptake in anesthetized cynomolgus monkey medulla after 6.5 mins; type: ADME, organism-based, Medulla of organ; details: in vivo; in short: as §3
Cynomolgus monkey [12] = assay: Uptake in anesthetized cynomolgus monkey occipital after 65.0 mins; type: ADME, organism-based, Macaca mulatta, Occipital cortex; details: rhesus monkey, in vivo; in short: as §3
Cynomolgus monkey [13] = assay: Uptake in anesthetized cynomolgus monkey thalamus after 3.5 mins; type: ADME, organism-based; details: in vivo; in short: as §4
Cynomolgus monkey [14] = assay: Uptake in anesthetized cynomolgus monkey pons after 1.5 mins; type: ADME, organism-based, Macaca mulatta; details: rhesus monkey, in vivo, 0.025 h; in short: as §3
Cynomolgus monkey [15] = assay: Ratio of uptake in midbrain to cerebellum of anesthetized cynomolgus monkey after 85 mins; type: ADME, organism-based; details: in vivo; in short: as §1
Cynomolgus monkey [16] = assay: Uptake in anesthetized cynomolgus monkey occipital after 55.0 mins; type: ADME, organism-based, Occipital cortex; details: in vivo; in short: as §3
Cynomolgus monkey [17] = assay: Uptake in anesthetized cynomolgus monkey occipital after 2.5 mins; type: ADME, organism-based, Macaca mulatta, Occipital cortex; details: rhesus monkey, in vivo; in short: as §3
Cynomolgus monkey [18] = assay: Ratio of uptake in putamen to cerebellum of anesthetized cynomolgus monkey after 65 mins; type: ADME, organism-based; details: in vivo; in short: as §1
Cynomolgus monkey [19] = assay: Uptake in anesthetized cynomolgus monkey caudate after 75.0 mins; type: ADME, organism-based, Caudate nucleus; details: in vivo, 1.25 h; in short: as §2
Cynomolgus monkey [20] = assay: Uptake in anesthetized cynomolgus monkey medulla after 27.5 mins; type: ADME, organism-based, Medulla of organ; details: in vivo; in short: as §3
Cynomolgus monkey [21] = assay: Ratio of uptake in frontal to cerebellum of anesthetized cynomolgus monkey after 65 mins; type: ADME, organism-based; details: in vivo; in short: as §1
Cynomolgus monkey [22] = assay: Uptake in anesthetized cynomolgus monkey pons after 95.0 mins; type: ADME, organism-based; details: in vivo; in short: as §4
Cynomolgus monkey [23] = assay: Uptake in anesthetized cynomolgus monkey medulla after 0.5 mins; type: ADME, organism-based, Medulla of organ; details: in vivo; in short: as §3
Cynomolgus monkey [24] = assay: Uptake in anesthetized cynomolgus monkey medulla after 2.5 mins; type: ADME, organism-based, Medulla of organ; details: in vivo; in short: as §3
Cynomolgus monkey [25] = assay: Uptake in anesthetized cynomolgus monkey cerebellum after 1.5 mins; type: ADME, organism-based; details: in vivo, 0.025 h; in short: as §2
Cynomolgus monkey [26] = assay: Uptake in anesthetized cynomolgus monkey medulla after 55.0 mins; type: ADME, organism-based, Medulla of organ; details: in vivo; in short: as §3
Cynomolgus monkey [27] = assay: Uptake in anesthetized cynomolgus monkey frontal after 22.5 mins; type: ADME, organism-based, Frontal cortex; details: in vivo, 0.375 h; in short: as §3
Cynomolgus monkey [28] = assay: Uptake in anesthetized cynomolgus monkey putamen after 3.5 mins; type: ADME, organism-based; details: in vivo; in short: as §4
Cynomolgus monkey [29] = assay: Uptake in anesthetized cynomolgus monkey midbrain after 6.5 mins; type: ADME, organism-based; details: in vivo; in short: as §3
Cynomolgus monkey [30] = assay: Uptake in anesthetized cynomolgus monkey frontal after 105.0 mins; type: ADME, organism-based, Frontal cortex; details: in vivo, 1.75 h; in short: as §3
Cynomolgus monkey [31] = assay: Ratio of uptake in caudate to cerebellum of anesthetized cynomolgus monkey after 105 mins; type: ADME, organism-based; details: in vivo, 1.75 h; in short: as §1
Cynomolgus monkey [32] = assay: Uptake in anesthetized cynomolgus monkey frontal after 27.5 mins; type: ADME, organism-based, Frontal cortex; details: in vivo; in short: as §3
Cynomolgus monkey [33] = assay: Uptake in anesthetized cynomolgus monkey frontal after 35.0 mins; type: ADME, organism-based, Frontal cortex; details: in vivo; in short: as §3
Cynomolgus monkey [34] = assay: Uptake in anesthetized cynomolgus monkey midbrain after 95.0 mins; type: ADME, organism-based; details: in vivo; in short: as §3
Cynomolgus monkey [35] = assay: Uptake in anesthetized cynomolgus monkey caudate after 45.0 mins; type: ADME, organism-based, Caudate nucleus; details: in vivo, 0.75 h; in short: as §2

## [11CH3]OC(=O)[C@@H]1C2CCC(C[C@@H]1c1cccc(/C=C/Br)c1)N2 (stereo not given in full)
Cynomolgus monkey [1]
  Ratio: 1.6
Cynomolgus monkey [2]
  Drug uptake: 5.98
Cynomolgus monkey [3]
  Ratio: 1.5
Cynomolgus monkey [4]
  Drug uptake: 7.74
Cynomolgus monkey [5]
  Drug uptake: 7.45
Cynomolgus monkey [6]
  Drug uptake: 7.58
Cynomolgus monkey [7]
  Drug uptake: 1.57
Cynomolgus monkey [8]
  Ratio: 1.9
Cynomolgus monkey [9]
  Drug uptake: 7
Cynomolgus monkey [10]
  Ratio: 1.4
Cynomolgus monkey [11]
  Drug uptake: 5.27
Cynomolgus monkey [12]
  Drug uptake: 5.14
Cynomolgus monkey [13]
  Drug uptake: 1.54
Cynomolgus monkey [14]
  Drug uptake: 0.34
Cynomolgus monkey [15]
  Ratio: 1.8
Cynomolgus monkey [16]
  Drug uptake: 5.3
Cynomolgus monkey [17]
  Drug uptake: 0.65
Cynomolgus monkey [18]
  Ratio: 1.5
Cynomolgus monkey [19]
  Drug uptake: 6.61
Cynomolgus monkey [20]
  Drug uptake: 7.08
Cynomolgus monkey [21]
  Ratio: 1
Cynomolgus monkey [22]
  Drug uptake: 8.08
Cynomolgus monkey [23]
  Drug uptake: 0.02
Cynomolgus monkey [24]
  Drug uptake: 1.32
Cynomolgus monkey [25]
  Drug uptake: 0.35
Cynomolgus monkey [26]
  Drug uptake: 7.31
Cynomolgus monkey [27]
  Drug uptake: 3.47
Cynomolgus monkey [28]
  Drug uptake: 1.96
Cynomolgus monkey [29]
  Drug uptake: 4.84
Cynomolgus monkey [30]
  Drug uptake: 3.7
Cynomolgus monkey [31]
  Ratio: 1.7
Cynomolgus monkey [32]
  Drug uptake: 3.61
Cynomolgus monkey [33]
  Drug uptake: 3.7
Cynomolgus monkey [34]
  Drug uptake: 7.89
Cynomolgus monkey [35]
  Drug uptake: 6.63
